From ChEMBL document CHEMBL4732185, “Synthesis, biological evaluation and structure-activity relationship of novel dichloroacetophenones targeting pyruvate dehydrogenase kinases with potent anticancer activity” (Eur J Med Chem, 2021)
Calls of active or inactive are those of the source.

How the values were obtained:
[1] = target: [Pyruvate dehydrogenase (acetyl-transferring)] kinase isozyme 4, mitochondrial (Homo sapiens, UniProt Q16654); assay: Binding affinity to PDK4 (unknown origin) by isothermal titration calorimetry
In short: (§1)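 Isothermal titration calorimetry at 25 °C. Compound dissolved in DMSO, diluted to 100 µM in buffer and placed in the titration syringe; 250 µL of PDK protein solution in the reaction cell. Titrant added in 2.5 µL increments per injection.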

A-375 [2] = assay: Antiproliferative activity against human A375 cells assessed as growth inhibition after 72 hrs by MTT assay; format: functional, cell-based; conditions: Homo sapiens, A-375, 72 h; read-out: IC50
In short: (§2)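 MTT viability assay. Cancer lines seeded at 3000–6000 cells/well and L02 at 7000 cells/well, cultured overnight, then exposed to a full dose range for 72 h. MTT (0.5 mg/mL) added for 4 h, supernatant removed, formazan dissolved in DMSO, absorbance read at 570 nm. IC50 taken as the mean of three independent experiments. Cells grown in DMEM + 10% FBS, 37 °C, 5% CO2.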

A-375 [3] = assay: Induction of apoptosis in human A375 cells assessed as necrotic cells at 2.5 uM after 36 hrs by annexinV-FITC/propidium iodide staining based flow cytometric analysis (reference value: 1.63%); format: functional
MCF7 [4] = assay: Antiproliferative activity against human MCF7 cells assessed as growth inhibition at 10 uM after 72 hrs by MTT assay relative to control; format: functional; conditions: read-out: GI
In short: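 Single-concentration MTT screen on MCF-7 and A549 cells grown in DMEM + 10% FBS. Cells at 3000–6000/well, cultured overnight, then given compound in buffer with 1% DMSO for 72 h. MTT (0.5 mg/mL) added for 4 h, formazan dissolved in DMSO, A570 read. Percent inhibition reported as the average ± S.D. of three independent measurements.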

[5] = target: [Pyruvate dehydrogenase (acetyl-transferring)] kinase isozyme 1, mitochondrial (Homo sapiens, UniProt Q15118); assay: Binding affinity to PDK1 (unknown origin) by isothermal titration calorimetry; in short: as §1
A-375 [6] = assay: Induction of apoptosis in human A375 cells assessed as necrotic cells at 5 uM after 36 hrs by annexinV-FITC/propidium iodide staining based flow cytometric analysis (reference value: 1.63%); format: functional
A-375 [7] = assay: Induction of cell cycle arrest in human A375 cells assessed as accumulation at S phase at 1 uM after 24 hrs by propidium iodide staining based flow cytometric analysis (reference value: 37.33%); format: functional
A-375 [8] = assay: Induction of cell cycle arrest in human A375 cells assessed as accumulation at G2 phase at 5 uM after 24 hrs by propidium iodide staining based flow cytometric analysis (reference value: 10.02%); format: functional
A-375 [9] = assay: Inhibition of cell migration in human A375 cells at 0.5 to 2 uM after 24 hrs by wound healing assay; format: functional, cell-based; conditions: dose 0.5-2 µM
In short: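 A375 monolayer scratched and treated for 24 h, imaged at ×100. Closure ratio (%) = (start scratched area − after scratched area)/start scratched area, compared with control. P < 0.05 versus control considered significant.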

A-375 [10] = assay: Induction of apoptosis in human A375 cells assessed as viable cells at 1 uM after 36 hrs by annexinV-FITC/propidium iodide staining based flow cytometric analysis (reference value: 94.15%); format: functional; conditions: read-out: Activity
A-375 [11] = assay: Induction of apoptosis in human A375 cells assessed as early apoptotic cells at 2.5 uM after 36 hrs by annexinV-FITC/propidium iodide staining based flow cytometric analysis (reference value: 3.2%); format: functional
A549 = assay: Antiproliferative activity against human A549 cells assessed as growth inhibition after 72 hrs by MTT assay; format: functional, cell-based; conditions: Homo sapiens, A549, 72 h; read-out: IC50; in short: as §2
A-375 [12] = assay: Induction of ROS generation in human A375 cells at 1 to 5 uM after 4 hrs by DCFH-DA staining based assay; format: functional, cell-based; conditions: dose 1-5 µM
In short: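 ROS assay. A375 cells loaded with diluted DCFH-DA for 45 min at 37 °C, washed three times with PBS, then treated with compound at 37 °C for 4 h. Fluorescence read on a microplate reader at Ex/Em 485/535 nm.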

MCF7 [13] = assay: Antiproliferative activity against human MCF7 cells assessed as growth inhibition after 72 hrs by MTT assay; format: functional, cell-based; conditions: Homo sapiens, MCF7, 72 h; read-out: IC50; in short: as §2
A-375 [14] = assay: Induction of apoptosis in human A375 cells assessed as viable cells at 2.5 uM after 36 hrs by annexinV-FITC/propidium iodide staining based flow cytometric analysis (reference value: 94.15%); format: functional; conditions: read-out: Activity
A-375 [15] = assay: Induction of mitochondrial membrane depolarization in human A375 cells at 2 to 10 uM after 4 hrs by JC-1 staining based confocal microscopic analysis; format: functional, cell-based; conditions: dose 2-10 µM
In short: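 Mitochondrial membrane potential. A375 cells seeded at 4 × 10^4 cells/mL, grown overnight, then treated at 2, 5 or 10 µM at 37 °C for 4 h. Stained with JC-1 in fresh medium for 15 min at 37 °C, washed three times with cool PBS and imaged by laser scanning confocal microscopy (red J-aggregate vs green monomer).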

A-375 [16] = assay: Induction of apoptosis in human A375 cells assessed as necrotic cells at 5 uM after 12 hrs by annexinV-FITC/propidium iodide staining based flow cytometric analysis (reference value: 0.56%); format: functional
A-375 [17] = assay: Inhibition of PDK in human A375 cells assessed as increase in oxygen consumption rate after 4 hrs by XFe cell Mito stress test assay; format: cell-based; conditions: dose 2.5-5 µM
In short: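 A375 cells attached, then given an extra 100 µL growth medium and incubated 24 h. Treated 4 h, then rinsed twice with pre-warmed XFe base medium. OCR measured as in a previous report.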

A-375 [18] = assay: Induction of apoptosis in human A375 cells assessed as early apoptotic cells at 5 uM after 24 hrs by annexinV-FITC/propidium iodide staining based flow cytometric analysis (reference value: 0.87%); format: functional
L02 = assay: Cytotoxicity against human L02 cells assessed as reduction in cell viability after 72 hrs by MTT assay; format: cell-based; conditions: Homo sapiens, L02, 72 h; read-out: IC50; in short: as §2
A-375 [19] = assay: Induction of apoptosis in human A375 cells assessed as necrotic cells at 1 uM after 36 hrs by annexinV-FITC/propidium iodide staining based flow cytometric analysis (reference value: 1.63%); format: functional
A-375 [20] = assay: Induction of apoptosis in human A375 cells assessed as viable cells at 5 uM after 36 hrs by annexinV-FITC/propidium iodide staining based flow cytometric analysis (reference value: 94.15%); format: functional; conditions: read-out: Activity
Homo sapiens = species: Homo sapiens; assay: Inhibition of PDK (unknown origin) using RYHGHSMSDP as substrate at 1 uM after 30 mins by Kinase-Glo luminescent assay
A-375 [21] = assay: Induction of apoptosis in human A375 cells assessed as early apoptotic cells at 5 uM after 12 hrs by annexinV-FITC/propidium iodide staining based flow cytometric analysis (reference value: 0.87%); format: functional
A-375 [22] = assay: Induction of mitochondrial membrane depolarization in human A375 cells at 2 to 10 uM after 4 hrs by TMRM staining based confocal microscopic analysis; format: functional, cell-based; conditions: dose 2-10 µM
In short: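 A375 cells seeded at 4 x 10⁴ cells/mL and grown overnight at 37 °C. Treated 4 h at 37 °C. TMRM in fresh medium added for 15 min at 37 °C. Cells washed 3 times with cool PBS and imaged by laser scanning confocal microscopy.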

[Pyruvate dehydrogenase (acetyl-transferring)] kinase isozyme 4, mitochondrial, sequence (Q16654 whole entry): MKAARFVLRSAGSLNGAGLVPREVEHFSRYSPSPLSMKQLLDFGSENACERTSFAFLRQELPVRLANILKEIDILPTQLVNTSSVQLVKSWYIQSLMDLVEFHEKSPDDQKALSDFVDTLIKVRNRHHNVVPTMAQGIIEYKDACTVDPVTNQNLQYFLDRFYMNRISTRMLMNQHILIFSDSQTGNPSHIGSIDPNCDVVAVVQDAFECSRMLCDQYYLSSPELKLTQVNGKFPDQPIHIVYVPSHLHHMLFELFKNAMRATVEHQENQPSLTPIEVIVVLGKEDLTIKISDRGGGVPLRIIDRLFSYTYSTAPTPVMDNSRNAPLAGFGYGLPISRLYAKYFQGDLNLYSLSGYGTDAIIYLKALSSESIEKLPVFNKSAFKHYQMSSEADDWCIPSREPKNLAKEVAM
[Pyruvate dehydrogenase (acetyl-transferring)] kinase isozyme 1, mitochondrial, sequence (Q15118 whole entry): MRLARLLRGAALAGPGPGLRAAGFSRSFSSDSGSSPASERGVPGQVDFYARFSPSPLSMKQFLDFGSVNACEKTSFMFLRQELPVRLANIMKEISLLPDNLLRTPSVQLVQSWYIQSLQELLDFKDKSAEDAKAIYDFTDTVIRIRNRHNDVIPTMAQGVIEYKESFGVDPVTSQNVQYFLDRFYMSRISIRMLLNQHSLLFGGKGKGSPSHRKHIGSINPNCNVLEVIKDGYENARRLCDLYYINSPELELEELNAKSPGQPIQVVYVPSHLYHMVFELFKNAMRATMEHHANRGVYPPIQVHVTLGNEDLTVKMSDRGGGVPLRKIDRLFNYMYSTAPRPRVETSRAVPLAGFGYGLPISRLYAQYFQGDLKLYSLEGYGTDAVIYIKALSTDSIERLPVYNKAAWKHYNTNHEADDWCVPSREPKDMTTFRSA

`CC(C)(CO)c1ccc(Nc2ccc(C(=O)C(Cl)Cl)cc2[N+](=O)[O-])cc1` gave a Kd [1] of 9200 nM, an IC50 (A-375 [2]) of 1100 nM and an Activity (A-375 [3]) of 3.17%. The inhibition of growth at 10 µM (MCF7 [4]) was 95.3%, the Kd [5] was 210 nM and the Activity (A-375 [6]) was 4.21%. For the same compound, the Activity (A-375 [7]) was 34.63%, the Activity (A-375 [8]) was 5.71% and the inhibition (A-375 [9]) was “Active”. It also gave a viability at 1 µM (A-375 [10]) of 81.9%, an Activity (A-375 [11]) of 5.6% and an IC50 (A549) of 3200 nM. The Activity (A-375 [12]) was “Active”, the IC50 (MCF7 [13]) was 2400 nM and the viability at 2.5 µM (A-375 [14]) was 68.9%. The Activity (A-375 [15]) was “Active”, the Activity (A-375 [16]) was 1.65% and the inhibition (A-375 [17]) was “Dose-dependent effect”. The Activity (A-375 [18]) was 6.47%, the IC50 (L02) was 14400 nM and the Activity (A-375 [19]) was 4.06%. For the same compound, the viability at 5 µM (A-375 [20]) was 44.5%, the inhibition (Homo sapiens) was 98.7% and the Activity (A-375 [21]) was 8.7%. For the same compound, the Activity (A-375 [22]) was “Active”.
